Measured values taken from ChEMBL document CHEMBL4177624, “Rationally designed hecogenin thiosemicarbazone analogs as novel MEK inhibitors for the control of breast malignancies” (Bioorg Med Chem, 2017).

Legend:
Format in all cases: functional, cell-based
[1] = system: MDA-MB-468; assay: Antiproliferative activity against human MDA-MB-468 cells after 72 hrs by MTT assay; settings: MDA-MB-468, 72 h
Procedure, shortened: (§1)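 Six human breast carcinoma lines of differing molecular and phenotypic character were each exposed to a range of concentrations for 72 h. Proliferation was read by MTT. Results are given as mean percent viability, with IC₅₀ ± SEM calculated per cell line.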

[2] = system: SK-BR-3; assay: Antiproliferative activity against human SKBR3 cells after 72 hrs by MTT assay; settings: SK-BR-3, 72 h; procedure, shortened: as §1
[3] = system: MCF7; assay: Antiproliferative activity against human MCF7 cells after 72 hrs by MTT assay; settings: MCF7, 72 h; procedure, shortened: as §1
[4] = system: MDA-MB-231; assay: Antiproliferative activity against human MDA-MB-231 cells after 72 hrs by MTT assay; settings: MDA-MB-231, 72 h
Procedure, shortened: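 MDA-MB-231 triple-negative breast cancer cells were exposed to a range of concentrations for 72 h. Proliferation was read by MTT. Results are given as mean percent viability versus concentration, with IC₅₀ ± SEM calculated from the curve.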

[5] = system: BT-474; assay: Antiproliferative activity against human BT474 cells after 72 hrs by MTT assay; settings: BT-474, 72 h; procedure, shortened: as §1
[6] = system: T47D; assay: Antiproliferative activity against human T47D cells after 72 hrs by MTT assay; procedure, shortened: as §1

| SMILES | IC50 [1] | IC50 [2] | IC50 [3] | IC50 [4] | IC50 [5] | IC50 [6] |
| --- | --- | --- | --- | --- | --- | --- |
| CCc1ccccc1NC(=S)N/N=C1\C[C@H]2[C@@H](CC[C@H]3C[C@@H](O)CC[C@@]32C)[C@@H]2C[C@@H]3O[C@]4(CC[C@@H](C)CO4)[C@@H](C)[C@@H]3[C@@]12C | 5.8 µM | 4.7 µM | 5 µM | 3.8 µM | 8.3 µM | 8.8 µM |
| C[C@@H]1CC[C@@]2(OC1)O[C@H]1C[C@H]3[C@@H]4CC[C@H]5C[C@@H](O)CC[C@]5(C)[C@H]4C/C(=N\NC(=S)Nc4ccccc4)[C@]3(C)[C@H]1[C@@H]2C | 8.4 µM | 9.1 µM | 8 µM | 7.8 µM | 9.3 µM | 10.3 µM |
| C[C@@H]1CC[C@@]2(OC1)O[C@H]1C[C@H]3[C@@H]4CC[C@H]5C[C@@H](O)CC[C@]5(C)[C@H]4C/C(=N\NC(=S)Nc4ccc(Cl)cc4Cl)[C@]3(C)[C@H]1[C@@H]2C | 8 µM | 8.8 µM | 7.9 µM | 7.5 µM | 9 µM | 9.5 µM |
| C[C@@H]1CC[C@@]2(OC1)O[C@H]1C[C@H]3[C@@H]4CC[C@H]5C[C@@H](O)CC[C@]5(C)[C@H]4C/C(=N\NC(=O)Nc4ccc(Cl)cc4)[C@]3(C)[C@H]1[C@@H]2C | 11.3 µM | 9 µM | 9.1 µM | 8.5 µM | 9.8 µM | 12 µM |
| C[C@@H]1CC[C@@]2(OC1)O[C@H]1C[C@H]3[C@@H]4CC[C@H]5C[C@@H](OC(=O)c6ccccc6Cl)CC[C@]5(C)[C@H]4CC(=O)[C@]3(C)[C@H]1[C@@H]2C | > 40 µM | > 40 µM | > 40 µM | > 40 µM | > 40 µM | > 40 µM |
| C[C@@H]1CC[C@@]2(OC1)O[C@H]1C[C@H]3[C@@H]4CC[C@H]5C[C@@H](O)CC[C@]5(C)[C@H]4C/C(=N\NC(=S)Nc4ccc(Oc5ccccc5)cc4)[C@]3(C)[C@H]1[C@@H]2C | 30.8 µM | 29 µM | 27 µM | 28.1 µM | 31.2 µM | > 40 µM |
| C[C@@H]1CC[C@@]2(OC1)O[C@H]1C[C@H]3[C@@H]4CC[C@H]5C[C@@H](O)CC[C@]5(C)[C@H]4C/C(=N\NC(=S)Nc4ccc(Cl)cc4)[C@]3(C)[C@H]1[C@@H]2C | 12.8 µM | 14.8 µM | 12 µM | 11.5 µM | 11.8 µM | 15.1 µM |
